ChEMBL document CHEMBL3792364, “Identification and biological activity of 6-alkyl-substituted 3-methyl-pyridine-2-carbonyl amino dimethyl-benzoic acid EP4 antagonists” (Bioorg Med Chem Lett, 2016)
In brackets after ≈: the same amount, converted by molar mass. Activity calls are given as the source filed them. No cut-off for these calls is given here.

Tests used:
[1] = target: T1, Prostaglandin E2 receptor EP4 subtype (Homo sapiens, UniProt P35408); test: Antagonist activity against EP4 in human whole blood assessed as reversal of PGE2-mediated suppression of LPS-induced TNF-alpha production preincubated for 30 mins followed by LPS stimulation measured after 20 to 24 hrs by enzyme immunoassay; format: tissue-based
Summary of the method: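 Pooled blood from donors free of NSAIDs or celecoxib for 48 h and of glucocorticoids for 2 weeks. Blood pretreated 30 min at 37 °C, 5% CO2 with compound in DMSO (7-point curve, triplicate). LPS […] ± 10 nM PGE2 (final) added, then incubated 20–24 h. Plasma TNFα read at A450-A650. IC50 from sigmoidal nonlinear fit; geometric mean of independent runs.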

[2] = target: T1, Prostaglandin E2 receptor EP4 subtype; test: Antagonist activity against human EP4 expressed in HEK293 cells assessed as inhibition of PGE2-stimulated production of cAMP incubated for 20 mins by HTRF assay; format: functional, cell-based
[3] = Aqueous solubility of compound at pH 6 at 2 mM after 20 hrs by HPLC; format: physicochemical; conditions: aqueous medium
Summary of the method: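 Samples in DMSO dried 12 h, then redissolved at pH 6 at a 2 mM target concentration. Stirred 20 h, filtered through 0.7 µm GF filter. Filtrate concentration measured by HPLC against a DMSO standard curve.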

Rattus norvegicus [4] = test: Antiinflammatory activity in rat MIA model assessed as inhibition of differential weight bearing at 5 mg/kg, po measured 30 mins post dose by incapacitance test; format: functional, organism-based
Summary of the method: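 MIA 0.3 mg in 50 µL saline injected into right knee and saline into left knee of rats on day 0. Day 12: randomized, single oral dose in 10% acacia in water plus 0.05% antifoam at 0.3–10 mg/kg, with diclofenac 5 mg/kg. Hind-limb weight distribution measured by incapacitance tester 30 min post dose. n = 5/group, Dunnett's test versus vehicle.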

Rattus norvegicus [5] = test: Antiinflammatory activity in rat adjuvant induced arthritis model assessed as suppression of Mycobacterium tuberculosis H37 RA induced paw swelling at 10 mg/kg measured from day 11 to 15 relative to vehicle control; format: functional, organism-based
Summary of the method: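 Rat adjuvant-induced arthritis: paw widths measured, then 0.25 mg adjuvant (Mycobacterium tuberculosis H37 RA) in 100 µl mineral oil given intradermally at tail base (day 0). On day 11, width of both paws was re-measured as percent change from day 0, and rats were randomized on this and body weight before dosing. Rats were euthanized day 15 without further dosing and paw width measured.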

T1 sequence (P35408 whole entry): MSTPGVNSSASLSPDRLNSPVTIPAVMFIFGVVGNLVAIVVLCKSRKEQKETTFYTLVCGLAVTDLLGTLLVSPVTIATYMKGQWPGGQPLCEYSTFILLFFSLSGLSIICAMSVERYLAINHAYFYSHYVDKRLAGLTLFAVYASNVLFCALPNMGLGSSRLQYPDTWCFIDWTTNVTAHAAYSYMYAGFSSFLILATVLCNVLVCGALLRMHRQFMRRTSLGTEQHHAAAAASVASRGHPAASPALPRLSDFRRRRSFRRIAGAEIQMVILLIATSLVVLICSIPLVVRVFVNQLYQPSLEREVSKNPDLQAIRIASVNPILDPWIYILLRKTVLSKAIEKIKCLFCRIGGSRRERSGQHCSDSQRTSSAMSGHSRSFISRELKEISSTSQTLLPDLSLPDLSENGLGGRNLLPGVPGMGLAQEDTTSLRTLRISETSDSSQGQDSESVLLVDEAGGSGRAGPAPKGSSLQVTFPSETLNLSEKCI

Compound Cc1ccc(N2CCCC(CO)C2)nc1C(=O)Nc1c(C)cc(C(=O)O)cc1C (stereo not given) has an IC50 [1] of 1450 nM and an IC50 [2] of 16.5 nM.
In the case of Cc1ccc(N2CCCC(CO)C2)nc1C(=O)Nc1c(C)ccc(C(=O)O)c1C (stereo not given), the IC50 [1] is reported as 2890 nM and the IC50 [2] is reported as 14.2 nM.
For COC1CCN(c2ccc(C)c(C(=O)Nc3c(C)cc(C(=O)O)cc3C)n2)CC1, the IC50 [2] was 96.7 nM.
Cc1ccc(N2CCC(C)(O)CC2)nc1C(=O)Nc1c(C)cc(C(=O)O)cc1C gave an IC50 [1] of 3600 nM, a solubility at 20 h, 2000 µM [3] of 817 µg/mL (≈ 2060 µM) and an IC50 [2] of 39.8 nM.
In the case of O=C(O)Cc1ccccc1Nc1c(Cl)cccc1Cl, the Activity (Rattus norvegicus [4]) is reported as “Active” and the Activity (Rattus norvegicus [5]) is reported as “Active”.
